Consider 13 molecules from ChEMBL document CHEMBL3585317, “Structures and Biological Evaluations of Agelasines Isolated from the Okinawan Marine Sponge Agelas nakamurai” (J Nat Prod, 2015).

The test system of assay [1] is Mycolicibacterium smegmatis. In words: Antimycobacterial activity against Mycobacterium smegmatis NBRC 3207 assessed as inhibition zone at 10 ug/disc after 2 days incubation by paper disc method. Conditions: for zone of inhibition at 10 µg/disc: NBRC 3207, 48 h, read-out: IZ. It counts as functional. The essentials:
(§1)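 Disc diffusion: strain grown in Middlebrook 7H9 broth (0.05% polysorbate 80, 0.5% glycerol, 10% OADC) 2 days at 37 °C, adjusted to 1.0 × 10^6 CFU/mL, spread on same medium with 1.5% agar. Sample in CH3OH dried onto 6 mm filter disc, placed on plate, 2 days at 37 °C. Controls: streptomycin sulfate 5 μg/disc, CH3OH.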

For assay [2], the target named is T1, Tyrosine-protein phosphatase non-receptor type 1 (Homo sapiens, UniProt P18031).
T1 sequence (P18031 whole entry): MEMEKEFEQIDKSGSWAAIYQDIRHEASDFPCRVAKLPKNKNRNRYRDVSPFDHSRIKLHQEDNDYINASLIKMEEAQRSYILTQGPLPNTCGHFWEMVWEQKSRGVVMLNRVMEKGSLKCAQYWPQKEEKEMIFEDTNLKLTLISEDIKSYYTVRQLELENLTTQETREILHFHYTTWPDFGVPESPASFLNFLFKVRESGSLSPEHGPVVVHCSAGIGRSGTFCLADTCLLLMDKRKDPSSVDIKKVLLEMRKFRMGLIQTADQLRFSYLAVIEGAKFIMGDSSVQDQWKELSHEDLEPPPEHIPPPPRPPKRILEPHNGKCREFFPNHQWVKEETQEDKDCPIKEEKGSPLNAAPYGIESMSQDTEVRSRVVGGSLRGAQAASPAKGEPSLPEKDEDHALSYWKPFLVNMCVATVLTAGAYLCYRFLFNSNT
The experiment in a line: Inhibition of human recombinant PTP1B using pNPP as substrate assessed as rate of hydrolysis incubated for 10 mins prior to substrate addition measured after 30 mins by microplate reader analysis.

Assay [3] in a line: Cytotoxicity against human HuH7 cells after 72 hrs by WST1 assay. In kind it is functional, cell-based. Particulars: Huh-7, 72 h. The essentials:
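1 × 10^4 cells/well seeded, cultured overnight, then exposed to compound 72 h; vehicle control 0.1% EtOH. WST-1 reagent (0.5 mM WST-1, 0.02 mM 1-methoxy-5-methylphenazinium methylsulfate) added, 60 min at 37 °C. Viability = treated/control absorbance × 100%.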
For orientation: Formazan colour is commonly taken as a measure of viable cells.

The nature of assay [4]: Cytotoxicity against human EJ1 cells after 72 hrs by WST1 assay. Conditions: EJ1, 72 h. It counts as functional, cell-based. The essentials: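 1 × 10^4 cells/well seeded, cultured overnight, then exposed to compound 72 h; vehicle control 0.1% EtOH. WST-1 reagent (0.5 mM WST-1, 0.02 mM 1-methoxy-5-methylphenazinium methylsulfate) added, 60 min at 37 °C. Absorbance 438 nm (reference 620 nm). Viability = treated/control absorbance × 100%.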

Assay [5] concerns Mycolicibacterium smegmatis. In words: Antimycobacterial activity against Mycobacterium smegmatis NBRC 3207 assessed as inhibition zone at 20 ug/disc after 2 days incubation by paper disc method. It counts as functional. Conditions: NBRC 3207, 48 h, read-out: IZ. The essentials: as §1

Where a name gives a salt, the structure may show the parent alone. Activity calls are given as the source filed them. The calls are words filed in the database; no cut-off is given here.

`CN[C@@H]1[C@H](O[C@H]2[C@H](O[C@H]3[C@H](O)[C@@H](O)[C@H](N=C(N)N)[C@@H](O)[C@@H]3N=C(N)N)O[C@@H](C)[C@]2(O)C=O)O[C@@H](CO)[C@H](O)[C@H]1O` [STREPTOMYCIN SULFATE]: the zone of inhibition at 10 µg/disc in assay [1] was 30 mm.
As to `CC1=CC(=O)C[C@@H]2[C@@](C)(CC/C(C)=C/C[n+]3cn(C)c4ncnc(N)c43)[C@H](C)CC[C@@]12C`, the IC50 (usually the concentration needed to halve the response being measured) was > 23 µM in assay [2], > 50 µM in assay [3] and > 50 µM in assay [4].
Regarding `CC1=CC(=O)C[C@H](C)[C@@]1(C)CC/C(C)=C/CC/C(C)=C/C[n+]1cn(C)c2ncnc(N)c21`, the IC50 in assay [2] was > 23 µM; in assay [3], > 50 µM; in assay [4], > 50 µM.
`CC1=CCC[C@H](C)[C@@]1(C)CCC(C)(O)CCC/C(C)=C/C[n+]1cn(C)c2ncnc(N)c21` (stereo partly specified): the zone of inhibition at 20 µg/disc in assay [5] was found to be 10 mm. The IC50 in assay [2] is > 23 µM; in assay [3], > 50 µM; in assay [4] it was > 50 µM.
As for `CC1=CCC[C@H](C)[C@@]1(C)CC/C(C)=C/CC/C(C)=C/Cn1c[n+](C)c2ncnc(N)c21` [AGELINE A], the zone of inhibition at 10 µg/disc in assay [1] was 14 mm. Also, in assay [5], the zone of inhibition at 20 µg/disc was found to be 20 mm. Further, the IC50 in assay [2] was > 24 µM; in assay [3], 24 µM; in assay [4] it was 16 µM.
Consider `CC1=CCC[C@H]2[C@](C)(CC/C(C)=C/Cn3c[n+](C)c4ncnc(N)c43)[C@@H](C)CC[C@@]12C` [AGELASINE A], for which the zone of inhibition at 10 µg/disc in assay [1] was found to be 12 mm. The zone of inhibition at 20 µg/disc in assay [5] was found to be 14 mm. The IC50 in assay [2] was > 24 µM; in assay [3], > 50 µM; in assay [4], 42 µM.
`COc1cccc2c1C(=O)c1c(O)c3c(c(O)c1C2=O)C[C@@](O)(C(=O)CO)C[C@@H]3O[C@H]1C[C@H](N)[C@H](O)[C@H](C)O1` [DOXORUBICIN] showed an IC50 in assay [4] of 0.023 µM.
Take `CC1=CCC[C@@H]2[C@@](C)(CC/C(C)=C/Cn3c[n+](C)c4ncnc(N)c43)[C@H](C)CC[C@@]12C` [AGELASINE B]: the zone of inhibition at 10 µg/disc in assay [1] was 12 mm. Also, in assay [5], the zone of inhibition at 20 µg/disc was 15 mm. Further, the IC50 in assay [2] is > 24 µM; in assay [3], 22 µM; in assay [4], 19 µM.
`C=C1CCCC(C)(C)[C@H]1CC/C(C)=C/CC/C(C)=C/C[n+]1cn(C)c2ncnc(N)c21`: in assay [1], the zone of inhibition at 10 µg/disc stood at 10 mm. Besides, the zone of inhibition at 20 µg/disc in assay [5] worked out at 14 mm. For the same molecule, the IC50 in assay [2] is > 24 µM; in assay [3], > 50 µM; in assay [4] it was > 50 µM.
For the molecule `C/C(=C\Cn1c[n+](C)c2ncnc(N)c21)CC[C@]1(C)[C@@H](C)CC[C@@]2(C)C(COC(=O)c3ccc[nH]3)=CCC[C@@H]12` [AGELINE B], the zone of inhibition at 10 µg/disc in assay [1] is 9 mm. In assay [5], the zone of inhibition at 20 µg/disc came to 12 mm. Moreover, the IC50 in assay [2] was > 19 µM; in assay [3] it was > 50 µM; in assay [4] it was > 50 µM.
With `C=C1CC[C@@H]2C(C)(C)CCC[C@@]2(C)[C@@H]1CC/C(C)=C/Cn1c[n+](C)c2ncnc(N)c21` [AGELASINE D], the zone of inhibition at 10 µg/disc in assay [1] is 14 mm. In addition, the zone of inhibition at 20 µg/disc in assay [5] was found to be 18 mm. Moreover, the IC50 in assay [2] is > 24 µM; in assay [3] it was 36 µM; in assay [4] it was 19 µM.
Turning to `C/C(=C\Cn1c[n+](C)c2ncnc(N)c21)CC[C@]1(C)[C@@H](C)CC[C@@]2(C)C(COC(=O)c3cc(Br)c[nH]3)=CCC[C@@H]12`, the zone of inhibition at 10 µg/disc in assay [1] turned out to be 10 mm. For the same molecule, the zone of inhibition at 20 µg/disc in assay [5] is 12 mm. The IC50 in assay [2] is 15 µM; in assay [3], 26 µM; in assay [4] it was 18 µM.
Take `CC1=CC(=O)C[C@H]2[C@](C)(CC/C(C)=C/C[n+]3cn(C)c4ncnc(N)c43)[C@@H](C)CC[C@@]12C`: the “growth inhibition (GI)” value in assay [1] was “inactive”. Also, the results for the IC50 in assay [2], in assay [3] and in assay [4] were > 23 µM, > 50 µM and > 50 µM, respectively.
